≈ marks a conversion by molar mass, not a printed value. Calls of active or inactive are those of the source. The rule behind the calls is not given here. Where a SMILES comes first, the peptide text is derived from it. [ ]: non-standard residue; d: D form. The star is where a group is joined. Trt = c1ccc(C(c2ccccc2)(c2ccccc2)*)cc1; Sar = CNCC(=O)O; tBu = CC(C)(C)*
Assays:
[1] = Solubility of the compound in pH 1 0.1M HCl after 2 hrs by UV-HPLC analysis; format: physicochemical
Summary of the method: (§1)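 Solubility was measured in PBS pH 7.4 and at pH 1.0, in μM, n = 2.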

[2] = n-Octanol/water partition coefficient, log D of compound at pH 7.4 by UV-HPLC analysis
[3] = Solubility of the compound in pH 7.4 phosphate buffered saline after 2 hrs by UV-HPLC analysis; format: physicochemical; summary of the method: as §1
[4] = Permeability of the compound in pH 7.4 phosphate buffered saline at 20 uM after 20 hrs by PAMPA; format: ADME; settings: for Papp at 20 h, 20 µM: PAMPA, pH 7.4, read-out: permeability; for permeability: pampa, pH 7.4, 20 h, 20 µM, BLD = below limit of detection
Summary of the method: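 PAMPA giving experimental permeability Pe (×10–6 cm/s), n = 3. The limit of quantitation in the acceptor compartment was 0.02 or 0.03 μM.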

Plasmodium falciparum [5] = assay: Antiplasmodial activity against chloroquine-resistant Plasmodium falciparum K1 infected in human erythrocytes assessed as reduction in [3H]hypoxanthine incorporation pretreated for 24 hrs followed by [3H]hypoxanthine addition and measured after 24 hrs by liquid scintillation counting method; format: functional, organism-based
Summary of the method: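 Chloroquine-resistant P. falciparum K1 in erythrocytes incubated with compound for 24 h; growth read as 3H-hypoxanthine incorporation; EC50 reported as mean ± SD of n = 2.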

Plasmodium falciparum [6] = assay: Anti-plasmodial activity against chloroquine-sensitive Plasmodium falciparum 3D7 infected in erythrocytes after 72 hrs by SYBR green dye based fluorescence assay; format: functional, organism-based; settings: 3D7, 72 h
Summary of the method: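 P. falciparum 3D7 (drug-sensitive) grown in erythrocytes; growth read by SYBR Green fluorescence; EC50 reported as mean ± SD of n = 2.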

[7] = Selectivity index, ratio of IC50 for mouse J774 cells to EC50 for chloroquine-resistant Plasmodium falciparum K1 infected in human erythrocytes; format: toxicity, cell-based; settings: read-out: Ratio IC50/EC50
[8] = Selectivity index, ratio of IC50 for human HepG2 cells to EC50 for chloroquine-sensitive Plasmodium falciparum 3D7 infected in erythrocytes; format: toxicity, cell-based; settings: read-out: Ratio IC50/EC50
Summary of the method: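 Selectivity index is HepG2 cytotoxicity IC50 divided by EC50 against drug-sensitive P. falciparum 3D7. Parasite EC50 came from a SYBR Green growth assay, with values as the mean of n = 2.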

Plasmodium falciparum [9] = assay: Plasmodicidal activity against Plasmodium falciparum 3D7A infected in CFDA-SE-labelled erythrocytes assessed as parasite killing at 10 times EC50 treated for 24 to 48 hrs following media refreshment for every 24 hrs by FACS analysis; format: functional, organism-based
Summary of the method: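 Viability was judged by the ability of drug-treated parasites to make new invasions of prestained human RBCs. New invasions were quantified by double-colorimetric FACS. Drug treatment used two time points to separate rapidly parasiticidal from moderate or slow acting agents.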

Plasmodium berghei [10] = assay: Antiplasmodial activity against exoerythrocytic-stage of Plasmodium berghei ANKA infected in human HepG2 cells expressing CD81 pretreated with cells for 18 hrs followed by parasite infection and measured after 48 hrs by brightglo-luminescence assay; format: functional, organism-based
[11] = Plasma concentration in Swiss albino mouse at 50 mg/kg, po after 0.5 to 12 hrs by LC-MS/MS analysis; format: ADME, organism-based; settings: in vivo
Summary of the method: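 Male Swiss Albino mice received a solution formulation of the compound as one oral dose of 50 mg/kg. Blood was sampled at 0.25, 0.5, 1, 2, 4, 6, 8, 12 and 24 h, and plasma levels were measured (LLOQ 5.16 ng/mL). Values are means, n = 3.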

Plasmodium berghei [12] = assay: Antiplasmodial activity against Plasmodium berghei NK65 infected in Swiss mouse assessed as reduction in parasitemia at 50 mg/kg, po administered once daily for 3 consecutive days post infection measured on day 5 post infection relative to control; format: functional; set-up: scale not given: the % may be the effect or the level left
Summary of the method: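 Suppressive test in Swiss outbred mice inoculated with P. berghei NK65-infected red blood cells. A single oral dose of 50 mg·kg–1 was given on each of days 2, 3 and 4. Control groups received chloroquine or vehicle. Parasitemia reduction was read on day 5 and followed until day 9.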

Plasmodium berghei [13] = assay: Antiplasmodial activity against Plasmodium berghei NK65 infected in Swiss mouse assessed as reduction in parasitemia at 50 mg/kg, po administered once daily for 3 consecutive days post infection measured on day 9 post infection; format: functional, organism-based
Summary of the method: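 Four-day suppressive test: Swiss outbred mice inoculated with P. berghei NK65-infected red blood cells, then given a single oral 50 mg/kg dose on each of days 2, 3 and 4. Chloroquine-treated and vehicle-treated groups served as controls. Parasitemia was measured on day 5 and followed to day 9.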

With `CN1CC(=O)N[C@@H](CSC(c2ccccc2)(c2ccccc2)c2ccccc2)C(=O)N[C@@H](CSC(c2ccccc2)(c2ccccc2)c2ccccc2)C(=O)N(C)CC(=O)N[C@@H](COC(C)(C)C)C1=O` (cyclo(C(Trt)C(Trt)[Sar]S(tBu)[Sar])) as the molecule, how does the solubility at 2 h [1] read?
The solubility at 2 h was 0.21 µM (≈ 0.205 µg/mL).

What about the logD [2] of the same molecule?
The logD was 7.7.

And the solubility at 2 h [3]?
Its solubility at 2 h is 0.12 µM (≈ 0.117 µg/mL).

What about the Papp at 20 h, 20 µM [4] of the same molecule?
The Papp at 20 h, 20 µM was 20 nm/s.

With `CN1CC(=O)N[C@@H](CSC(c2ccccc2)(c2ccccc2)c2ccccc2)C(=O)N[C@@H](Cc2ccccc2)C(=O)N[C@@H](COC(C)(C)C)C(=O)N(C)CC(=O)N[C@@H](CSC(c2ccccc2)(c2ccccc2)c2ccccc2)C1=O` (cyclo(C(Trt)FS(tBu)[Sar]C(Trt)[Sar])) as the molecule, how does the EC50 (Plasmodium falciparum [5]) read?
The EC50 was 9 nM.

What about the EC90 (Plasmodium falciparum [5]) of the same molecule?
The EC90 was 59 nM.

What about the EC50 (Plasmodium falciparum [6]) of the same molecule?
The EC50 was 1.8 nM.

What about the solubility at 2 h [1] of the same molecule?
The solubility at 2 h was 5.32 µM (≈ 5.98 µg/mL).

And the logD [2]?
The logD was 8.

What about the solubility at 2 h [3] of the same molecule?
The solubility at 2 h was 0.71 µM (≈ 0.798 µg/mL).

What about the Papp at 20 h, 20 µM [4] of the same molecule?
Its Papp at 20 h, 20 µM is 2 nm/s.

What about the selectivity ratio [7] of the same molecule?
Its selectivity ratio is greater than 11000.

What about the selectivity ratio [8] of the same molecule?
The selectivity ratio was greater than 140000.

And the Activity (Plasmodium falciparum [9])?
The Activity was “inactive”.

And the EC50 (Plasmodium berghei [10])?
Its EC50 is 335 nM.

What does the source list for `CN1CC(=O)N[C@@H](CSC(c2ccccc2)(c2ccccc2)c2ccccc2)C(=O)NCC(=O)N[C@@H](CSC(c2ccccc2)(c2ccccc2)c2ccccc2)C(=O)NCC(=O)N[C@@H](CCC(=O)O)C1=O` (cyclo(C(Trt)GC(Trt)GE[Sar]))?
EC50 (Plasmodium falciparum [6]): 5400 nM; logD [2]: 3.1; permeability [4]: Bld; selectivity ratio [8]: > 46

What does the source list for `C[C@@H](OC(C)(C)C)[C@@H]1NC(=O)CNC(=O)[C@H](CSC(c2ccccc2)(c2ccccc2)c2ccccc2)NC(=O)CNC(=O)[C@H](CSC(c2ccccc2)(c2ccccc2)c2ccccc2)NC(=O)CN(C)C1=O` (cyclo(C(Trt)GC(Trt)GT(tBu)[Sar]))?
EC50 (Plasmodium falciparum [5]): 8 nM; EC90 (Plasmodium falciparum [5]): 39 nM; EC50 (Plasmodium falciparum [6]): 3.8 nM; solubility at 2 h [1]: 1.17 µM (≈ 1.21 µg/mL); logD [2]: 5.8; solubility at 2 h [3]: 0.94 µM (≈ 0.971 µg/mL); Papp at 20 h, 20 µM [4]: 6 nm/s; selectivity ratio [7]: > 12500; selectivity ratio [8]: > 66000

With `CN1CC(=O)N[C@@H](CSC(c2ccccc2)(c2ccccc2)c2ccccc2)C(=O)NCC(=O)N[C@@H](CSC(c2ccccc2)(c2ccccc2)c2ccccc2)C(=O)N(C)CC(=O)N[C@@H](CCC(=O)O)C1=O` (cyclo(C(Trt)GC(Trt)[Sar]E[Sar])) as the molecule, how does the EC50 (Plasmodium falciparum [6]) read?
Its EC50 is 210 nM.

And the permeability [4]?
Its permeability is “Bld”.

What does the source list for `C[C@@H](OC(C)(C)C)[C@@H]1NC(=O)CN(C)C(=O)[C@H](CSC(c2ccccc2)(c2ccccc2)c2ccccc2)NC(=O)CNC(=O)[C@H](CSC(c2ccccc2)(c2ccccc2)c2ccccc2)NC(=O)CN(C)C1=O` (cyclo(C(Trt)GC(Trt)[Sar]T(tBu)[Sar]))?
EC50 (Plasmodium falciparum [5]): 0.008 nM; EC90 (Plasmodium falciparum [5]): 1 nM; EC50 (Plasmodium falciparum [6]): 0.25 nM; solubility at 2 h [1]: 3.46 µM (≈ 3.62 µg/mL); logD [2]: 6; solubility at 2 h [3]: 0.38 µM (≈ 0.398 µg/mL); Papp at 20 h, 20 µM [4]: 10 nm/s; Cp [11]: > 9 ng/mL; selectivity ratio [8]: > 1e+06; Activity (Plasmodium berghei [12]): 71%; Activity (Plasmodium berghei [13]): Active

Which results are given for `CN1CC(=O)N[C@@H](CSC(c2ccccc2)(c2ccccc2)c2ccccc2)C(=O)N(C)CC(=O)N[C@@H](CSC(c2ccccc2)(c2ccccc2)c2ccccc2)C(=O)N(C)CC(=O)N[C@@H](CCC(=O)O)C1=O` (cyclo(C(Trt)[Sar]C(Trt)[Sar]E[Sar]))?
EC50 (Plasmodium falciparum [5]): 0.2 nM; EC90 (Plasmodium falciparum [5]): 4 nM; EC50 (Plasmodium falciparum [6]): 12 nM; solubility at 2 h [1]: 28.3 µM (≈ 29.3 µg/mL); logD [2]: 3.9; solubility at 2 h [3]: 437 µM (≈ 451 µg/mL); Papp at 20 h, 20 µM [4]: 2 nm/s; selectivity ratio [7]: 500000; selectivity ratio [8]: > 20000; Activity (Plasmodium berghei [12]): 66%; Activity (Plasmodium berghei [13]): Active

Which EC50 (Plasmodium falciparum [5]) does the source give for `CN1CC(=O)N[C@@H](CSC(c2ccccc2)(c2ccccc2)c2ccccc2)C(=O)N(C)CC(=O)N[C@@H](CSC(c2ccccc2)(c2ccccc2)c2ccccc2)C(=O)N(C)CC(=O)N[C@@H](COC(C)(C)C)C1=O` (cyclo(C(Trt)[Sar]C(Trt)[Sar]S(tBu)[Sar])) here?
The EC50 was 0.13 nM.

What about the EC90 (Plasmodium falciparum [5]) of the same molecule?
Its EC90 is 4 nM.

What about the EC50 (Plasmodium falciparum [6]) of the same molecule?
The EC50 was 1.4 nM.

What about the solubility at 2 h [1] of the same molecule?
Its solubility at 2 h is 0.74 µM (≈ 0.775 µg/mL).

What about the logD [2] of the same molecule?
Its logD is 6.3.

What about the solubility at 2 h [3] of the same molecule?
Its solubility at 2 h is 0.18 µM (≈ 0.189 µg/mL).

And the Papp at 20 h, 20 µM [4]?
Its Papp at 20 h, 20 µM is 3 nm/s.

What about the selectivity ratio [7] of the same molecule?
Its selectivity ratio is greater than 770000.

And the selectivity ratio [8]?
Its selectivity ratio is greater than 180000.

For `C[C@@H](OC(C)(C)C)[C@@H]1NC(=O)CN(C)C(=O)[C@H](CSC(c2ccccc2)(c2ccccc2)c2ccccc2)NC(=O)CN(C)C(=O)[C@H](CSC(c2ccccc2)(c2ccccc2)c2ccccc2)NC(=O)CN(C)C1=O` (cyclo(C(Trt)[Sar]C(Trt)[Sar]T(tBu)[Sar])), which EC50 (Plasmodium falciparum [5]) is on record?
Its EC50 is 0.04 nM.

And the EC90 (Plasmodium falciparum [5])?
The EC90 was 1 nM.

And the EC50 (Plasmodium falciparum [6])?
Its EC50 is 1 nM.

And the solubility at 2 h [1]?
The solubility at 2 h was 0.38 µM (≈ 0.403 µg/mL).

What about the logD [2] of the same molecule?
The logD was 3.7.

And the solubility at 2 h [3]?
Its solubility at 2 h is 0.55 µM (≈ 0.584 µg/mL).

And the Papp at 20 h, 20 µM [4]?
The Papp at 20 h, 20 µM was 2 nm/s.

And the selectivity ratio [7]?
The selectivity ratio was greater than 2.5e+06.

What about the selectivity ratio [8] of the same molecule?
Its selectivity ratio is greater than 250000.

And the Activity (Plasmodium falciparum [9])?
The Activity was “inactive”.

What about the EC50 (Plasmodium berghei [10]) of the same molecule?
Its EC50 is 18 nM.

For `C[C@@H]1CC[C@H]2[C@@H](C)C(=O)O[C@@H]3O[C@@]4(C)CC[C@@H]1[C@]32OO4` [ARTEMISININ], which EC50 (Plasmodium falciparum [5]) is on record?
Its EC50 is 20 nM.

With `C[C@H]1[C@H](OC(=O)CCC(=O)O)O[C@@H]2O[C@@]3(C)CC[C@H]4[C@H](C)CC[C@@H]1[C@@]24OO3` [ARTESUNATE] as the molecule, how does the EC50 (Plasmodium falciparum [5]) read?
The EC50 was 3 nM.

And the EC50 (Plasmodium falciparum [6])?
Its EC50 is 5 nM.

For `O=C1C(O)=C([C@H]2CC[C@H](c3ccc(Cl)cc3)CC2)C(=O)c2ccccc21` [ATOVAQUONE], which Activity (Plasmodium falciparum [9]) is on record?
Its Activity is “inactive”.

What about the EC50 (Plasmodium berghei [10]) of the same molecule?
The EC50 was 2.8 nM.

For `CCN(CC)CCCC(C)Nc1ccnc2cc(Cl)ccc12` (stereo not given) [CHLOROQUINE], which EC50 (Plasmodium falciparum [5]) is on record?
Its EC50 is 470 nM.

Which EC50 (Plasmodium falciparum [6]) does the source give for `CCc1nc(N)nc(N)c1-c1ccc(Cl)cc1` [PYRIMETHAMINE] here?
The EC50 was 35 nM.

And the Activity (Plasmodium falciparum [9])?
Its Activity is “inactive”.

— ChEMBL document CHEMBL4382296, “Synthesis, Profiling, and in Vivo Evaluation of Cyclopeptides Containing N-Methyl Amino Acids as Antiplasmodial Agents” (ACS Med Chem Lett, 2019)
